Series [1] deals with T1, Stearoyl-CoA desaturase (Homo sapiens, UniProt O00767).
T1 sequence (O00767 whole entry): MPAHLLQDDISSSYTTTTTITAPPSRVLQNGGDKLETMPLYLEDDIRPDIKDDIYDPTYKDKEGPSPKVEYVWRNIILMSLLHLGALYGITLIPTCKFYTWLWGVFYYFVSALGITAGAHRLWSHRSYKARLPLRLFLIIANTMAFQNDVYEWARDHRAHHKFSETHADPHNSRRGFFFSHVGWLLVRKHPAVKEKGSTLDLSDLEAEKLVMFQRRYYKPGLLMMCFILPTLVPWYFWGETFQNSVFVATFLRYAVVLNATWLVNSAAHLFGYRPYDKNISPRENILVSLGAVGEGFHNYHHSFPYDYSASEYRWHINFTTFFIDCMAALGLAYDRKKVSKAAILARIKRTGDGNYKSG
Description: Displacement of (5-(6-(10H-spiro(1-benzofuran-3,30-pyrrolidin)-10-yl)pyridazin-3-yl)-1,2,4-oxadiazol-3-yl)[3H2]methanol from SCD1 in human liver microsomes after 120 mins TopCount liquid scintillation counting method. The essentials:
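Human SCD1 liver microsomes incubated 120 min with 3.0 nM [3H]-ligand and test compound over a range of concentrations. Bound ligand collected on PEI-pretreated GF/B filters, washed five times, counted by scintillation. Controls: DMSO (100%) and 10 µM unlabeled reference ligand (0%). IC50 from a three-parameter logistic fit.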
Background: Liver microsomes are a subcellular fraction often used to study metabolism.

The test system of the next series is HCT-116. Description: Growth inhibition of human HCT116 cells after 72 hrs by CellTiter-Glo luminescence assay. The settings on record: HCT-116, 72 h. The class given is functional. The gist of the method:
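HCT116 cells seeded at 9 × 10^2 cells/well and cultured 24 h. Compounds diluted in growth medium to final concentrations and added. Proliferation read by CellTiter-Glo luminescence after 72 h.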

A short description of series [2]: Stability in human liver microsomes. The conditions noted are these: read-out: Stability. The class given is ADME, microsome.
The nature of series [3]: Stability in mouse liver microsomes. The format is ADME, microsome. The conditions noted are these: read-out: Stability.
A short description of series [4]: Fraction unbound in mouse plasma. The class given is ADME, cell-free.
The nature of series [5]: AUC in po dosed mouse administered as cassette dose. The format is ADME, organism-based. The settings on record: in vivo. The gist of the method:
(§1)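 Mouse cassette-dosing PK: 0.1 mg/kg iv and 1 mg/kg po. Total clearance given in […]. AUC (ng·h/mL) and MRT (h) taken after the oral dose.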

Series [6] in a line: Mean residence time in po dosed mouse administered as cassette dose. The format is ADME, organism-based. The conditions noted are these: in vivo. The gist of the method:
as §1

The subject of a further series is 786-0. Put plainly: Antitumor activity against human 786-O cells xenografted in athymic BALB/cA Jc1-nu/nu mouse assessed as tumor growth inhibition at 1 mg/kg, po bid administered for 28 days measured twice per week. The class given is functional. The essentials:
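Female BALB/c nu/nu mice, 7 weeks old, inoculated subcutaneously in the flank with 3.0 × 10^6 786-O cells (1:1 with Matrigel). Randomized at mean tumor volume of about 130 mm3, n = 8/group. Dosed orally at 1 mg/kg bid, or with 0.5% methylcellulose vehicle, for 28 days at 10 mL/kg. Calipers used twice weekly, volume = W²×L/2. T/C taken at Day 28; Student's t-test.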
(In general: Xenograft models place foreign cells or tissue in a host animal.)

Series [7] is described as follows: Total clearance in mouse at 0.1 mg/kg, iv or 1 mg/kg, po administered as cassette dose. The settings on record: in vivo. The format is ADME, organism-based. The essentials:
as §1

The subject of series [8] is Mus musculus. Put plainly: Toxicity in athymic BALB/cA Jc1-nu/nu mouse at 1 mg/kg, po bid administered for 28 days. The class given is organism-based. The settings on record: in vivo, 672 h.
In series [9] the test system is Mus musculus. Description: In-vivo inhibition of SCD1 in athymic nude mouse xenografted with human HCT116 cells assessed as decrease in desaturation index of phosphatidylcholine at 0.3 to 30 mg/kg, po bid measured after 16 hrs by LC/MS analysis. The class given is functional, organism-based. The essentials:
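Nude mice bearing HCT116 xenografts of about 200 mm3, randomized. Oral dosing at 0.3, 3 and 30 mg/kg bid in 0.5% methylcellulose. Tumors collected 16 h after two doses and homogenized in isopropanol. Lipids analyzed by LC/Orbitrap MS. DI taken as the ratio PC C36:3/PC C36:0. Statistics by Williams' test.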

Series [10] has as its system Mus musculus. Description: AUC in mouse at 1 mg/kg, po administered as cassette dose. The settings on record: in vivo. The format is ADME, organism-based. The essentials:
as §1

Series [11] is described as follows: Mean residence time in mouse at 1 mg/kg, po administered as cassette dose. The format is ADME, organism-based. The conditions noted are these: in vivo. The gist of the method: as §1
Series [12] deals with T1, Stearoyl-CoA desaturase. Description: Inhibition of SCD1 (unknown origin).

The source of these data is ChEMBL document CHEMBL4052653, “Discovery of Novel and Potent Stearoyl Coenzyme A Desaturase 1 (SCD1) Inhibitors as Anticancer Agents” (Bioorg Med Chem, 2017).

Active and inactive are the calls of the source. The calls are words filed in the database; no cut-off is given here. Bounds are passed on as bounds.

In the case of `N#CC1(c2cccc(Cl)c2)CCN(c2ccc(-c3nc(CO)no3)nn2)CC1`, at Stearoyl-CoA desaturase [1], the IC50 (usually the concentration at which inhibition is half-maximal) was determined as 15 nM. Further, the GI50 (as a rule, the concentration that inhibits growth by half) with HCT-116 came out at 200 nM.
`NC1(c2ccccc2)CCN(c2ccc(-c3nc(CO)no3)nn2)CC1` displayed an IC50 on Stearoyl-CoA desaturase [1] of 220 nM. The GI50 with HCT-116 is 530 nM.
With `OCc1noc(-c2ccc(N3CCC(O)(c4ccccc4)CC3)nn2)n1`, on Stearoyl-CoA desaturase [1], the IC50 came to 130 nM. In the series on HCT-116, this compound returned a GI50 of over 1000 nM.
As for `OCc1nnc(-c2ccc(N3CCC(c4ccc(C(F)(F)F)cc4)(C(F)(F)F)CC3)nn2)o1`, the microsomal CLint in series [2] stood at 14 µL/min/mg; in [3] it was 33 µL/min/mg. Moreover, the IC50 at Stearoyl-CoA desaturase [1] worked out at 4.7 nM. Also, in series [4], the fraction unbound (commonly the share of the substance not bound to proteins or other matrix) was 0.07. This compound gave a GI50 in the series on HCT-116 of 2.7 nM. Also, the AUC (as a rule, concentration integrated over time) in [5] was found to be 3760 ng·h/mL. Moreover, the MRT (usually the average time that molecules of a dose stay in the body) in series [6] was determined as 4.2 h. Moreover, in the series on 786-0, the T/C (as a rule, the result in the treated group divided by that in the control group, in per cent) is recorded as 32.8%. The compound further had a clearance in series [7] of 5.17 mL/min/kg. Also, the Activity entry in the series with Mus musculus [8] is listed as “Non-Toxic”. For the same compound, the inhibition entry with Mus musculus [9] was “Active”.
As for `COC1(c2ccccc2)CCN(c2ccc(-c3nc(CO)no3)nn2)CC1`, on Stearoyl-CoA desaturase [1], the IC50 amounted to 110 nM. This compound yielded a GI50 in the series on HCT-116 of 410 nM.
The like results for `N#CC1(c2ccccc2)CCN(c2ccc(-c3nc(CO)no3)nn2)CC1` were, in that order, 190 nM and 530 nM.
`OCc1noc(-c2ccc(N3CCC4(COc5ccccc54)C3)nn2)n1` (stereo unspecified) showed an AUC with Mus musculus [10] of 299 ng·h/mL. The MRT in [11] was 2.3 h. On Stearoyl-CoA desaturase [12], this compound returned an IC50 of 4.6 nM.
Consider `N#CC1(c2ccc(OC(F)(F)F)cc2)CCN(c2ccc(-c3nc(CO)no3)nn2)CC1`, for which, in [3], the microsomal CLint came out at 35 µL/min/mg. On Stearoyl-CoA desaturase [1], this compound came in with an IC50 of 11 nM. Further, in the series on HCT-116, the GI50 amounted to 32 nM.
Consider `N#CC1(c2ccc(S(F)(F)(F)(F)F)cc2)CCN(c2ccc(-c3nc(CO)no3)nn2)CC1`, for which the microsomal CLint in series [2] came to 7 µL/min/mg; in [3], 24 µL/min/mg. The compound further showed an IC50 at Stearoyl-CoA desaturase [1] of 9.5 nM. This compound also returned a GI50 in the series on HCT-116 of 8.4 nM.
As to `CC(C)(C)c1ccc(C2(C#N)CCN(c3ccc(-c4nc(CO)no4)nn3)CC2)cc1`, in series [3], the microsomal CLint turned out to be 119 µL/min/mg. On Stearoyl-CoA desaturase [1], this compound displayed an IC50 of 21 nM. This compound also yielded a GI50 in the series on HCT-116 of 37 nM.
For `N#CC1(c2ccccc2Cl)CCN(c2ccc(-c3nc(CO)no3)nn2)CC1`, on Stearoyl-CoA desaturase [1], the IC50 is 80 nM. Also, the GI50 with HCT-116 is 240 nM.
`OCc1noc(-c2ccc(N3CCC(c4ccccc4)(C(F)(F)F)CC3)nn2)n1` came in with an IC50 at Stearoyl-CoA desaturase [1] of 38 nM. In addition, the GI50 with HCT-116 is 39 nM.
`OCc1nnc(-c2ccc(N3CCC(c4ccc(C(F)(F)F)cc4)(C(F)(F)F)CC3)nn2)s1`: in series [3], the microsomal CLint is 1 µL/min/mg. At Stearoyl-CoA desaturase [1], this compound yielded an IC50 of 2.5 nM. This compound returned a fraction unbound in [4] of 0.03. This compound also gave a GI50 in the series on HCT-116 of 1.1 nM. Besides, in series [5], the area under the curve (AUC) stood at 1190 ng·h/mL. In addition, the MRT in series [6] turned out to be 4.1 h. The clearance in series [7] is 15.9 mL/min/kg.
Turning to `N#CC1(c2ccc([N+](=O)[O-])cc2)CCN(c2ccc(-c3nc(CO)no3)nn2)CC1`, the microsomal CLint worked out at 6 µL/min/mg in series [2] and 11 µL/min/mg in series [3]. At Stearoyl-CoA desaturase [1], this compound registered an IC50 of 100 nM. In the series on HCT-116, this compound returned a GI50 of 170 nM.
Turning to `N#CC1(c2ccc(Cl)cc2)CCN(c2ccc(-c3nc(CO)no3)nn2)CC1`, in series [3], the microsomal CLint was found to be 39 µL/min/mg. Further, the 50% inhibitory concentration (IC50) at Stearoyl-CoA desaturase [1] came to 20 nM. In the series on HCT-116, this compound yielded a GI50 of 110 nM.
In the case of `OCc1nsc(-c2ccc(N3CCC(c4ccc(C(F)(F)F)cc4)(C(F)(F)F)CC3)nn2)n1`, the microsomal CLint in series [2] was found to be 10 µL/min/mg. This compound registered a half-inhibitory concentration (IC50) at Stearoyl-CoA desaturase [1] of 1.2 nM. The same compound had a fraction unbound in series [4] of 0.01. The compound further returned a GI50 in the series with HCT-116 of 1.3 nM. Also, the AUC in series [5] is 1820 ng·h/mL. Besides, the MRT in series [6] worked out at 4.2 h. In [7], this compound had a clearance of 8.23 mL/min/kg.
Consider `OCc1noc(-c2ccc(N3CCC(c4ccc(C(F)(F)F)cc4)(C(F)(F)F)CC3)nn2)n1`, for which the microsomal CLint was 20 µL/min/mg in series [2] and 19 µL/min/mg in series [3]. Moreover, the IC50 on Stearoyl-CoA desaturase [1] worked out at 2.3 nM. For the same compound, the fraction unbound in series [4] stood at 0.05. The GI50 with HCT-116 worked out at 1.3 nM. In [5], this compound yielded an AUC of 432 ng·h/mL. In [6], this compound returned an MRT of 3.2 h. In addition, in series [7], the clearance is 15.4 mL/min/kg.
With `N#CC1(c2ccc(C(F)(F)F)cc2)CCN(c2ccc(-c3nc(CO)no3)nn2)CC1`, the figures for the microsomal CLint in series [2] and in series [3] were 2 µL/min/mg and 33 µL/min/mg, respectively. In addition, at Stearoyl-CoA desaturase [1], the IC50 came out at 27 nM. In addition, the GI50 with HCT-116 worked out at 39 nM.
